Results: ChEMBL document CHEMBL1152989, “Results of a double-blind, randomized trial of ceftobiprole treatment of complicated skin and skin structure infections caused by gram-positive bacteria” (Antimicrob Agents Chemother, 2008)
≈ marks a conversion by molar mass, not a printed value.

What was measured:
[1] = tested on: Staphylococcus aureus; test: Antibacterial activity against methicillin-resistant Staphylococcus aureus; type: functional
Method in brief: (§1)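 Duplicate baseline isolates from the infection site were tested centrally for susceptibility on customized TREK broth panels by CLSI methods. Identification was by coagulase and API testing. Staphylococci were typed for mecA and PVL genes by multiplex analysis.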

[2] = tested on: Staphylococcus aureus; test: Antibacterial activity against methicillin-resistant Staphylococcus aureus PVL positive isolate infected in human with complicated skin and skin structure infection assessed as cure rate at test-of-cure visit; type: functional
[3] = species on record: Homo sapiens; test: Toxicity in methicillin-resistant Staphylococcus aureus-infected human with complicated skin and skin structure infection assessed as diarrhea; type: organism-based; details: in vivo
Method in brief: (§2)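 Safety population: randomized patients given at least one dose of IV study drug (500 mg every 12 h, 1-h infusion, 7–14 days) or vancomycin 1 g every 12 h, double-blind. Adverse events, including deaths, were recorded during treatment and follow-up. Laboratory values were compared between baseline and end of therapy.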

[4] = species on record: Homo sapiens; test: Toxicity in methicillin-resistant Staphylococcus aureus-infected human with complicated skin and skin structure infection assessed as pruritus; type: organism-based; details: in vivo; method in brief: as §2
[5] = tested on: Staphylococcus aureus; test: Antibacterial activity against methicillin-resistant Staphylococcus aureus infected in human with infections extending to fascia or muscle assessed as cure rate at test-of-cure visit; type: functional, Muscle tissue
[6] = tested on: Staphylococcus aureus; test: Antibacterial activity against methicillin-resistant Staphylococcus aureus infected in human with complicated skin and skin structure infection assessed as cure rate at test-of-cure visit in presence of C-reactive protein; type: functional
[7] = species on record: Homo sapiens; test: Toxicity in methicillin-resistant Staphylococcus aureus-infected human with complicated skin and skin structure infection assessed as nausea; type: organism-based; details: in vivo; method in brief: as §2
[8] = species on record: Homo sapiens; test: Toxicity in methicillin-resistant Staphylococcus aureus-infected human with complicated skin and skin structure infection assessed as headache; type: organism-based; details: in vivo; method in brief: as §2
[9] = species on record: Homo sapiens; test: Toxicity in methicillin-resistant Staphylococcus aureus-infected human with complicated skin and skin structure infection assessed as dizziness; type: organism-based; details: in vivo; method in brief: as §2
[10] = species on record: Homo sapiens; test: Toxicity in methicillin-resistant Staphylococcus aureus-infected human with complicated skin and skin structure infection assessed as constipation; type: organism-based; details: in vivo; method in brief: as §2
[11] = tested on: Staphylococcus aureus; test: Antibacterial activity against methicillin-resistant Staphylococcus aureus infected in human with complicated skin and skin structure infection assessed as cure rate at test-of-cure visit; type: functional
[12] = species on record: Homo sapiens; test: Toxicity in methicillin-resistant Staphylococcus aureus-infected human with complicated skin and skin structure infection assessed as rash; type: organism-based; details: in vivo; method in brief: as §2
[13] = species on record: Homo sapiens; test: Toxicity in methicillin-resistant Staphylococcus aureus-infected human with complicated skin and skin structure infection assessed as vomiting; type: organism-based; details: in vivo; method in brief: as §2
[14] = tested on: Staphylococcus aureus; test: Antibacterial activity against methicillin-resistant Staphylococcus aureus clinical isolate; type: functional; method in brief: as §1
[15] = species on record: Homo sapiens; test: Toxicity in methicillin-resistant Staphylococcus aureus-infected human assessed as death; type: organism-based; details: in vivo; method in brief: as §2
[16] = tested on: Staphylococcus aureus; test: Antibacterial activity against methicillin-susceptible Staphylococcus aureus infected in human with complicated skin and skin structure infection assessed as cure rate at test-of-cure visit; type: functional
[17] = tested on: Staphylococcus aureus; test: Antibacterial activity against methicillin-susceptible Staphylococcus aureus; type: functional; method in brief: as §1
[18] = species on record: Homo sapiens; test: Toxicity in methicillin-resistant Staphylococcus aureus-infected human with complicated skin and skin structure infection assessed as dysgeusia; type: organism-based; details: in vivo; method in brief: as §2

| SMILES | MIC90 [1] | Activity [2] | Activity [3] | Activity [4] | Activity [5] | Activity [6] | Activity [7] | Activity [8] | Activity [9] | Activity [10] | Activity [11] | Activity [12] | Activity [13] | MIC50 [14] | MIC90 [14] | Activity [15] | Activity [16] | MIC50 [17] | MIC90 [17] | Activity [18] |
| --- | --- | --- | --- | --- | --- | --- | --- | --- | --- | --- | --- | --- | --- | --- | --- | --- | --- | --- | --- | --- |
| Nc1nc(/C(=N/O)C(=O)N[C@@H]2C(=O)N3C(C(=O)O)=C(/C=C4\CCN([C@@H]5CCNC5)C4=O)CS[C@H]23)ns1 [CEFTOBIPROLE] | ≤ 2 µg/mL | 93.1% | 5% | 3% | 90.5% | 86.9% | 14% | 7% | 4% | 4% | 91.8% | 2% | 7% | 0.5 µg/mL (≈ 0.935 µM) | 2 µg/mL (≈ 3.74 µM) | Non-toxic | 96% | 0.25 µg/mL (≈ 0.468 µM) | 0.5 µg/mL (≈ 0.935 µM) | 8% |
| CN[C@H](CC(C)C)C(=O)N[C@H]1C(=O)N[C@@H](CC(N)=O)C(=O)N[C@H]2C(=O)N[C@H]3C(=O)N[C@H](C(=O)N[C@H](C(=O)O)c4cc(O)cc(O)c4-c4cc3ccc4O)[C@H](O)c3ccc(c(Cl)c3)Oc3cc2cc(c3O[C@@H]2O[C@H](CO)[C@@H](O)[C@H](O)[C@H]2O[C@H]2C[C@](C)(N)[C@H](O)[C@H](C)O2)Oc2ccc(cc2Cl)[C@H]1O [VANCOMYCIN] |  | 84.6% | 4% | 6% | 85.7% | 87.5% | 8% | 6% | 2% | 3% | 90% | 3% | 4% | 0.5 µg/mL (≈ 0.345 µM) | 1 µg/mL (≈ 0.69 µM) |  | 96.4% | 0.5 µg/mL (≈ 0.345 µM) | 1 µg/mL (≈ 0.69 µM) | 1% |
